Compound activity from PubChem BioAssay.
NTR1 ag – agonists of human NTR1, primary screen, imaging, U2OS cells, beta-arrestin-GFP, high content. NTR1-U2OS beta-arrestin-GFP spot imaging, agonist mode. activation, % at 20 µM. 330,000 tested, 0.17% active. Neurotensin receptor type 1 (Homo sapiens), P30989. AID 493036, 2011;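 active means activation at or above 40% of the spot to cytoplasm intensity ratio, with at least 20 cells analyzed; inconclusive means wells under 20 cells, flagged as cytotoxic or low count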
TAG inh – inhibitors of triacylglycerol accumulation, primary screen, cell-based, uHTS, fluorescence, H9c2; H9c2 cells, Nile Red lipid (TAG) fluorescence; cells loaded with 200 µM oleic acid; inhibition, % at 12.5 µM; AID 651582, 2012; 230,000 tested, 0.66% active;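 active means pattern-corrected inhibition of lipid staining of at least 50% with the nuclear-stain viability signal not falling by more than 50%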
Beta2AR agonist – beta2AR agonists driving receptor internalization, primary screen, cell-based, FAP fluorogen, flow cytometry; Beta-2 adrenergic receptor (Homo sapiens), P07550; Am2.2-beta2AR cells; response, % (no concentration beside the values); 340,000 tested, 0.43% active; AID 504454, 2011;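 active means response above a set limit, near 3 SD of response in nonfluorescent compounds, cut at about 42% in these data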
Target sequence (P07550 whole entry, looked up): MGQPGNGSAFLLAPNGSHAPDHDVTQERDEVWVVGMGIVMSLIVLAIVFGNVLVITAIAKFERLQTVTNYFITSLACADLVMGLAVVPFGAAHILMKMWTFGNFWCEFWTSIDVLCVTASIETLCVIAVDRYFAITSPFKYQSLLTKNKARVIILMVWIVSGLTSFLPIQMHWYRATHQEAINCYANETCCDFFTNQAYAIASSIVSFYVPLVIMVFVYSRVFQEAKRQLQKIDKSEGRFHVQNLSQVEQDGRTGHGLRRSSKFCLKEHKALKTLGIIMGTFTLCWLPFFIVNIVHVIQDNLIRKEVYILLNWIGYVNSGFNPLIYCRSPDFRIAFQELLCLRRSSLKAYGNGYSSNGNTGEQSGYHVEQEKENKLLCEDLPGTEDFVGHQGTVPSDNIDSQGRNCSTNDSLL
Lipid droplet – inhibitors of hepatocyte lipid droplet formation, primary screen, imaging, high-throughput imaging, BODIPY stain | AML12 mouse hepatocytes, oleate lipid droplets | inhibition, % at 6.5 µM | 240,000 tested, 0.4% active | AID 1656, 2009;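 active means lipid droplet intensity inhibited by at least 50%, with more than 500 cells counted; inconclusive means wells with under 300 cells, treated as cytotoxic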
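Material – AML12 mouse liver cells · Also added – oleate loading, 100 µM · Compound dosing – 6.5 µM single-point dosing · Times – overnight treatment with compound plus oleate · Measured by – fluorescence imaging, 20x objective, two fields per well · Read-out – percent inhibition of filter-corrected integrated lipid droplet intensity per well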
GRK2 aptamer HTS – compounds blocking aptamer binding on GRK2 – biochemical, human GRK2, bead flow cytometry, HTS, primary screen | Beta-adrenergic receptor kinase 1 (Homo sapiens), P25098 | FAM-aptamer displacement from GRK2 | inhibition of aptamer binding, % at 10 µM | 330,000 tested, 0.59% active | AID 488847, 2010;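 active means inhibition of aptamer binding above 40%, roughly 3 SD of noise, on plates passing a quality check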;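 further: median bead fluorescence of bound FAM aptamer so fluorescent compounds give negative values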
Arr AP2 block – inhibitors of beta-arrestin/AP2 binding, primary screen, biochemical, GPCR trafficking, flow cytometry | beta-arrestin 1 C-terminal peptide binding to AP2 beta2-adaptin appendage (human) | FITC-arrestin peptide / GST-AP2 beads; AP2 beta2 appendage carries R879A mutation | inhibition, % at 10 µM | 340,000 tested, 0.31% active;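 active means inhibition above a set limit, near 3 SD of compounds lacking own fluorescence, cut at about 54% in these data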
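System: GST-tagged AP2 beta2-adaptin appendage (R879A) on 4 µm glutathione beads / Reagent: FITC-arrestin peptide, 50 nM / Detection: HyperCyt-sampled flow cytometry, FL1 channel, ex 488/em 535 nm / Timing: 12 min plus 1 h, RT / Buffer or medium: PBS plus Tween 20 (0.05%) and BSA (0.1%)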
A number is an active result; – = inactive; ? = inconclusive; · = no result shown. Hits are enriched below; roughly 2% of the tested compounds scored in any of these assays.

SMILES	NTR1 ag	TAG inh	Beta2AR agonist	Lipid droplet	GRK2 aptamer HTS	Arr AP2 block
Cc1ccccc1N=Nc1ccc(O)c2ncccc12	·	86	–	–	–	–
O=C(/C=C/c1ccc(Cl)cc1)N1CCN(Cc2ccccc2)CC1	–	·	–	·	44.0	–
COc1ccc(/C=C/C(=O)c2ccc([N+](=O)[O-])o2)cc1OC	–	·	·	·	·	·
CCOC(=S)SCc1cn2cccc(C)c2n1	–	–	–	–	–	–
O=C(Nc1nnc([C@@H]2C[C@H](O)[C@@H](CO)O2)s1)Nc1cccc(Cl)c1Cl	·	–	·	·	·	·
COc1cccc(OC)c1OCCN1CCC(C(=O)NC(c2ccc3c(c2)OCO3)c2ccccn2)CC1 (configuration not stated)	·	–	·	·	·	·
CC(C)(C)c1ccc(C2CC2C(=O)N/N=C\c2ccc[nH]2)cc1 (configuration not stated)	–	–	54.0	–	–	–
CC(C)C[C@H](NC(=O)c1[nH]cnc1C(=O)Nc1ccc(CNC(=O)OC(C)(C)C)cc1)C(=O)OCc1ccccc1	–	–	–	–	–	–
O=C(NNc1cccc(Cl)n1)c1ccc(Cl)cc1Cl	–	·	–	·	–	–
Cn1nnc2c[n+](CC(=O)c3ccc4ccccc4c3)cc(Br)c21	–	–	–	–	–	–
COC(=O)NNC(=O)c1ccc(C)c(Br)c1	–	·	–	–	80	–
Cc1nc2ccccc2nc1OCc1ccccc1	–	–	–	–	–	–
C=CCOc1c(OC)cc(/C=N/Nc2cccc(C(=O)O)c2)c(Br)c1Br	·	57	–	–	–	–
CC[C@@]1(C(=O)OC)N[C@H](CN(C)C(=O)Nc2ccccc2)[C@@H]2C(=O)N(Cc3ccccc3)C(=O)[C@@H]21	–	–	–	·	–	–
CCCCn1c(NC(C)=O)c(C#N)c2nc3ccccc3nc21	–	–	–	·	–	–
COCCNC(=O)C1CCC(Cn2c(=S)[nH]c3ccccc3c2=O)CC1 (configuration not stated)	–	–	–	–	–	–
COc1cc2nc(N3CCN(c4cc(C)ccc4C)CC3)nc(N)c2cc1OC	–	·	–	–	–	–
COc1cc(NC(=O)C2CC(c3ccc(Cl)cc3)=NO2)cc(OC)c1OC (configuration not stated)	–	–	–	–	–	–
O=c1c2cccnc2[nH]c(=S)n1CCC1=CCCCC1	–	–	–	·	70.0	–
COc1ccc(CCNC(=O)CCn2c(=O)c3cccn3c3cccnc32)cc1OC	–	·	–	–	–	–
COc1cccc(-c2cnc(C(O)c3cc(F)cc(Cl)c3)[nH]2)c1 (configuration not stated)	·	–	·	·	·	·
CCn1c(Cl)c(C=O)s/c1=N\S(=O)(=O)c1ccccc1	–	85	115	–	–	–
CCN(CC)C(=O)[C@H]1C[C@H](CC(=O)NCc2ccco2)C(=O)N2CCc3c([nH]c4cc(CCC(=O)N(C)C)ccc34)[C@]12C	–	–	–	·	51	–
COc1ccc(Cc2nnc(SCC(=O)Nc3ccc(C)cc3)n(N)c2=O)cc1	–	58.9	–	·	–	–
CCCCN(C(=O)CCC(=O)Nc1cc(C)on1)C(C(=O)NC1CCCC1)c1ccccc1OCC (configuration not stated)	–	·	–	–	–	–
SMILES	NTR1 ag	TAG inh	Beta2AR agonist	Lipid droplet	GRK2 aptamer HTS	Arr AP2 block
Cc1cc(=O)oc2c(CN3CC(C)OC(C)C3)c(O)c(Cl)cc12 (configuration not stated)	–	–	–	–	–	–
CC(C)(C)OC(=O)NCCCCCNC(=O)c1nc[nH]c1C(=O)NCCCCCNC(=O)OC(C)(C)C	–	–	–	·	–	–
c1ccc2c(c1)ccc1[nH]c3c(c12)CCCC3	·	–	–	·	·	–
CC(C)n1cnc2c(N(C)c3ccccc3)nc(N(CCN(C)C)Cc3ccccc3)nc21	–	52	–	–	–	–
C/C(=N\NC(=O)c1ccccc1)c1ccccc1F	–	·	–	–	–	–
Nc1nccnc1C(=O)OCC(=O)NC1CCCc2ccccc21 (configuration not stated)	–	–	–	·	–	–
CC[C@]12c3[nH]c4cc(-c5ccco5)ccc4c3CCN1C(=O)[C@@H](CC(=O)NCCc1ccccn1)C[C@@H]2C(=O)N1CCN(C(=O)c2ccco2)CC1	–	–	–	·	43	–
Cc1cc2nc(SCC(=O)Nc3ccccc3C(=O)O)[nH]c2cc1C	–	–	–	–	–	–
CC[C@]12c3[nH]c4cc(CCC(=O)N(C)C)ccc4c3CCN1C(=O)[C@@H](CC(=O)NCc1ccco1)C[C@@H]2C(=O)N1CCN(C(=O)C2CC2)CC1	–	–	–	·	45	–
Clc1ccc(-c2ccc(CNCC3CCCO3)o2)cc1 (configuration not stated)	–	–	–	–	–	–
Cn1c(=O)[nH]c(=O)c2c1nc(CN1CCN(c3ccc(F)cc3)CC1)n2CCN1CCOCC1	–	–	–	–	–	–
CCOc1ccc(S(=O)(=O)N2CCN(C(=O)CCC(=O)N3CCOCC3)CC2)cc1	–	–	–	·	–	–
CC(C)N=c1cc2n(-c3ccc(Cl)cc3)c3ccccc3nc-2cc1Nc1ccc(Cl)cc1	–	137.1	–	·	–	–
O=C(/C=C/c1cccc(Cl)c1)c1ccc([N+](=O)[O-])o1	–	–	65.8	·	–	–
COc1cc(/C=C/C(=O)N2CCC=CC2=O)cc(OC)c1OC	–	61.5	–	·	–	–
Cc1ccc2cc(/C=C/C(=O)c3ccco3)c(Cl)nc2c1	–	–	56	–	–	–
CC(=O)Oc1ccc(C(=O)O)cc1OC(C)=O	–	·	–	·	–	–
C=C(C)C(=O)Nc1cccc(C2=NOC3(C2)C[C@@H](C(N)=O)N(C(=O)c2ccc(OC)cc2)C3)c1 (some centres not stated)	–	–	–	·	95	–
CCn1cc(C(=O)N[C@@H](C)C(=O)NCCCO)c(=O)c2cc3c(cc21)OCO3	–	·	–	–	–	–
Cc1ccc(Cc2c(C)nc3nc(SCC(=O)NCCCN4CCCCC4)nn3c2C)cc1	–	·	–	–	–	–
Cc1ccc2c(c1)c1c(n2CC(O)CNC2CCCC2)CCCC1 (configuration not stated)	–	99.2	–	–	–	–
O=C1/C(=C/c2ccncc2)CCC/C1=C\c1ccncc1	·	–	46.8	–	·	–
CC(=O)c1cccc(OCC(=O)N(C)CC(=O)NCc2ccco2)c1	–	–	–	·	86	–
CCOC(=O)/C(=C\c1cccnc1)C(=O)c1cc(C(C)=O)c(Nc2ccccc2)s1	–	80	104	–	–	–
CCOC(=O)c1cc([N+](=O)[O-])c([N+](=O)[O-])cc1NC(C)=O	·	·	73.7	–	–	–
CCOC(=O)Nc1nc(-c2ccccc2)c(C(=O)c2ccc(Cl)cc2)s1	–	59	–	?	–	–
Cc1ccc(-c2nc3ncccc3o2)cc1NC(=O)c1cccs1	–	–	–	–	–	–
O=C1c2cccc(Sc3ccccc3)c2C(=O)c2c(Sc3ccccc3)cccc21	–	78	–	–	·	–
Clc1ccc2c(SCC3CO3)c3ccccc3nc2c1 (configuration not stated)	·	–	82	·	·	–
COc1ccccc1N1CCN(S(=O)(=O)CCNC(=O)C2CC2)CC1	–	–	–	·	–	–
